Measurements taken from paper PMC8317200 (Journal of medicinal chemistry, 2020).
Residues, ends and D or L forms follow the SMILES beside them. *: point of attachment. Adamantane1carbonyl = O=C(C12CC3CC(CC(C3)C1)C2)*; OtBu = CC(C)(C)O*; OAll = C=CCO*; OPr = CCCO*

T1: FGF14 (Homo sapiens, UniProt Q92915)
T1 sequence (Q92915 64-252 isoform Q92915-2): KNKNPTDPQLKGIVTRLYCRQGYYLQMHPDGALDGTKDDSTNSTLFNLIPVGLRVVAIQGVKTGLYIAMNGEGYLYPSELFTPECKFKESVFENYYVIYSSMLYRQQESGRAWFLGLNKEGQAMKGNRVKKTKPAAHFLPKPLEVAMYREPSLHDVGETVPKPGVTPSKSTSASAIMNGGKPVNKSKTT

B1: Nav1.6 C-terminal tail, aa 1767–1912 (domain or fragment, human, UniProt Q9UQD0-1 1767-1912, looked up)
chain: ENFSVATEESADPLSEDDFETFYEIWEKFDPDATQFIEYCKLADFADALEHPLRVPKPNTIELIAMDLPMVSGDRIHCLDILFAFTKRVLGDSGELDILRQQMEERFVASNPSKVSYEPITTTLRRKQEEVSAVVLQRAYRGHLAR
B2: fibroblast growth factor 14 (FGF14), aa 64–252 (domain or fragment, human, UniProt Q92915-2 64-252, looked up)
chain: T1 sequence (Q92915 64-252 isoform Q92915-2)
B3: FGF14: purified recombinant human fibroblast growth factor 14 protein flown over Nav1.6 C-terminal tail in SPR (protein)
chain: T1 sequence (Q92915 64-252 isoform Q92915-2)
modifications: left off: His6, N-terminal, state not stated

How the values were obtained:
FGF14 = target: T1, FGF14; assay: Surface plasmon resonance; format: binding; conditions: for koff: read-out: koff FGF14; for kon: read-out: kon FGF14
[1] = target: human Nav1.6 (HEK-Nav1.6) channels (Homo sapiens, UniProt Q9UQD0); format: cell-based; conditions: 30 μM; absence of FGF14
human Nav1.6 (HEK-Nav1.6) channels, sequence (Q9UQD0 whole entry): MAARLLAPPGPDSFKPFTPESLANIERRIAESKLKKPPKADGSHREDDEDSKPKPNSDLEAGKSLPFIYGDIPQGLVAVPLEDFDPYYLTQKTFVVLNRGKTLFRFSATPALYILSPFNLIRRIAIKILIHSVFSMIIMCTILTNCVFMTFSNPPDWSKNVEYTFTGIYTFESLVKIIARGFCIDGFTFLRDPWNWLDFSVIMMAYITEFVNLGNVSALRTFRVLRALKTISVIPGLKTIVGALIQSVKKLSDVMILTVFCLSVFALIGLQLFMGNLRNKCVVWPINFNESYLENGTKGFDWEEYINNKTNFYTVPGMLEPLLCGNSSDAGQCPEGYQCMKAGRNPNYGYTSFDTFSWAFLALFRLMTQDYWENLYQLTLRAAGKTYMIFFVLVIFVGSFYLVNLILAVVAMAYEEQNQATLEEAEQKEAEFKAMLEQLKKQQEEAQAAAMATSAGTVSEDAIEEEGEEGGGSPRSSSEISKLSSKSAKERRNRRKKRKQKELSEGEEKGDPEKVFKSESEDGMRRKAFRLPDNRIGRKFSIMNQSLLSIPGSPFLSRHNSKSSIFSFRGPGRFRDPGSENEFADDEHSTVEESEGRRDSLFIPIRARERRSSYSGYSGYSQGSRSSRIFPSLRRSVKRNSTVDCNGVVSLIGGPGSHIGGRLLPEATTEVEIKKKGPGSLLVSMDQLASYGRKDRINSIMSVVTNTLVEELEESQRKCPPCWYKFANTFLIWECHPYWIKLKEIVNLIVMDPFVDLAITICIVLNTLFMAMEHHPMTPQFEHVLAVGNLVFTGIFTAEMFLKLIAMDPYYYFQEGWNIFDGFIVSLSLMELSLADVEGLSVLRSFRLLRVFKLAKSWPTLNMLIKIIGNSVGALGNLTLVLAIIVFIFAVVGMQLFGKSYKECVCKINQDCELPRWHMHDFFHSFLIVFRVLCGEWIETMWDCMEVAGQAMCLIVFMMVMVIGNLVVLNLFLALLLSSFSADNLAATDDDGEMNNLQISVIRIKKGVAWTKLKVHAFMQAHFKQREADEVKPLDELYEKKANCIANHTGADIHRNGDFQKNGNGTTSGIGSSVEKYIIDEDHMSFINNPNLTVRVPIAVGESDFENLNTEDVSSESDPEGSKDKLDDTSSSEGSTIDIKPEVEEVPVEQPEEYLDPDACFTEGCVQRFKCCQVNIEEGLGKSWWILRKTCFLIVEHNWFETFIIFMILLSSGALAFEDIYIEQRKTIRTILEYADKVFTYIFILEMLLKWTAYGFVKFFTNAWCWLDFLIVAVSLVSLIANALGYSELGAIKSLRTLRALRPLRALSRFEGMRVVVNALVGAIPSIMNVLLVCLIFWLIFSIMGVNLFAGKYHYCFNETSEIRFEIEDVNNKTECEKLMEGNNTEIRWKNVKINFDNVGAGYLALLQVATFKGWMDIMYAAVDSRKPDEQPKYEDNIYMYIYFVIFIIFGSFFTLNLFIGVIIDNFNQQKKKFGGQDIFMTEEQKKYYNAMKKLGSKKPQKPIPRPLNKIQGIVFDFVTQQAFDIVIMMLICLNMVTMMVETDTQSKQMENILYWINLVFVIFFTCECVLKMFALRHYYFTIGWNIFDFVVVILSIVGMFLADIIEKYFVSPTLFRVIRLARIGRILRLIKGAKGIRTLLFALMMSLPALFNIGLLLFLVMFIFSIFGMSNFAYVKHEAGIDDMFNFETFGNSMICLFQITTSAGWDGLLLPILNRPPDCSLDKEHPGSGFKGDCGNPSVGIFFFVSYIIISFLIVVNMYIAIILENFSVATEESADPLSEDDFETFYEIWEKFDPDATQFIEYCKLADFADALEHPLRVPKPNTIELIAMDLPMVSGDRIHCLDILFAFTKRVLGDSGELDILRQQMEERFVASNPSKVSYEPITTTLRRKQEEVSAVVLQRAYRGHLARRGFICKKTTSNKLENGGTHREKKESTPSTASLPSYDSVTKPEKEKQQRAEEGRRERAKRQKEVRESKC
Outline: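 HEK293 cells stably expressing human Nav1.6 were kept under 500 μg/mL G418 with no FGF14 transfection. They were washed and re-plated at very low density onto glass coverslips, and the test compound was applied at 30 μM. Whole-cell patch clamp used extracellular solution (mM): 140 NaCl, 3 KCl, 1 MgCl2, 1 CaCl2, 10 HEPES, 10 glucose.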

Nav1.1 channels = Nav1.1 channels (Homo sapiens, UniProt P35498); assay: Whole-cell patch-clamp electrophysiology in HEK-Nav1.1 cells; format: cell-based
Nav1.2 channels = Nav1.2 channels (Homo sapiens, UniProt Q99250); assay: Whole-cell patch-clamp electrophysiology in HEK-Nav1.2 cells; format: cell-based
Nav1.2 channels, sequence (Q99250 whole entry): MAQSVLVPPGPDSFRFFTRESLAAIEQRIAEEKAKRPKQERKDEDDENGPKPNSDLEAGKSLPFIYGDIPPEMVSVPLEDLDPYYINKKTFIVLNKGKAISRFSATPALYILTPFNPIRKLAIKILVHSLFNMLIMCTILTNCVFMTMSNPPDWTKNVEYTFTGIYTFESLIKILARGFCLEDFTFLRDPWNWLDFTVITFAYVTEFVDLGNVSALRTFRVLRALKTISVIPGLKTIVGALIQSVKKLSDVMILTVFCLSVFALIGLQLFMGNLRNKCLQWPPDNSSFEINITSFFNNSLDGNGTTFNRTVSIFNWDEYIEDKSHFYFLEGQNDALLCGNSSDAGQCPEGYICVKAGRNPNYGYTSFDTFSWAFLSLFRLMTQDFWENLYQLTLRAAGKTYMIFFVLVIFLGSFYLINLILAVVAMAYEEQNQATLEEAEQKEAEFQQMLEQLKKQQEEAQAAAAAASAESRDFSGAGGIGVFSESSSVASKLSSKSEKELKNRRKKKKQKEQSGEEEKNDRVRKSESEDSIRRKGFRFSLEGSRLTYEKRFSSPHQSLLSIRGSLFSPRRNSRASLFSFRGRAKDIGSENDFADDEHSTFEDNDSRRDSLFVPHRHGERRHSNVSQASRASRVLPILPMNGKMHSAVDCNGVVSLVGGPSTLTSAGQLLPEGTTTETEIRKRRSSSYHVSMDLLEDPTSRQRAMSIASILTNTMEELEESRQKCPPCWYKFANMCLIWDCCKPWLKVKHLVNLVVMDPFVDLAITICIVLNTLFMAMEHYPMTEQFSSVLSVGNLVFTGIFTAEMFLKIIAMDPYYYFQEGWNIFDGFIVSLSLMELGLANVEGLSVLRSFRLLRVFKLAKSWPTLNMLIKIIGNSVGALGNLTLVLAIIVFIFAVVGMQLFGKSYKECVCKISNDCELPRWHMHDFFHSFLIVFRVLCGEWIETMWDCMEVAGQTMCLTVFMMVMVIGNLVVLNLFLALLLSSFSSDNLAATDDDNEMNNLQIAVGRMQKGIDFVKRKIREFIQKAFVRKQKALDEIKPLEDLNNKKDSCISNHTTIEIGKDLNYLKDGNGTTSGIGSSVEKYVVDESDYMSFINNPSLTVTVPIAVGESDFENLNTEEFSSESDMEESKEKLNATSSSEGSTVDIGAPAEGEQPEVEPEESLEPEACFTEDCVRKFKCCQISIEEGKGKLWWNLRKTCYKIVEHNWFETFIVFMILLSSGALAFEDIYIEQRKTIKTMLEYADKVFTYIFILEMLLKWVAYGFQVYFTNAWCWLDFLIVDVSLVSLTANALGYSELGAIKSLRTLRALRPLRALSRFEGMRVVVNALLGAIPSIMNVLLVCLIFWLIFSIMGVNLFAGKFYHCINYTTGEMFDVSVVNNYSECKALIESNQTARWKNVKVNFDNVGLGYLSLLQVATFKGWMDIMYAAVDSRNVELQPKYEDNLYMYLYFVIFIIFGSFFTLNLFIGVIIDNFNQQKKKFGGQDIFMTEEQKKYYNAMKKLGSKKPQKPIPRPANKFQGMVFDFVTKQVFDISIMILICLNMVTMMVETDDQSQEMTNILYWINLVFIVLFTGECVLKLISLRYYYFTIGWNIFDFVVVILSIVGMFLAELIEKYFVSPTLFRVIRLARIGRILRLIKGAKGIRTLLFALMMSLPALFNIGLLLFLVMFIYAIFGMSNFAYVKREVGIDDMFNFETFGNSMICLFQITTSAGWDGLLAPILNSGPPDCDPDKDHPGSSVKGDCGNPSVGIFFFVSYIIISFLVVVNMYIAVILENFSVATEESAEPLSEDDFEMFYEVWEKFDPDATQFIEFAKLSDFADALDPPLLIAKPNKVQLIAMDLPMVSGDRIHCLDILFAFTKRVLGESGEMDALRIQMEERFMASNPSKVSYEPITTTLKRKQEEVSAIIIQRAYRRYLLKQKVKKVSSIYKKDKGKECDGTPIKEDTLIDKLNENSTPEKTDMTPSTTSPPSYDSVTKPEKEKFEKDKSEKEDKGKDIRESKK

Nav1.6 C-terminal tail = Nav1.6 C-terminal tail (Homo sapiens, UniProt Q9UQD0); assay: Surface plasmon resonance; format: binding; conditions: for koff: read-out: koff Nav1.6 C-terminal tail; for kon: read-out: kon Nav1.6 C-terminal tail
[2] = target: B2; assay: SPR
[3] = target: B1; assay: SPR
FGF14:Nav1.6 = FGF14:Nav1.6 (Homo sapiens, UniProt Q92915+Q9UQD0); assay: SPR of FGF14 binding to Nav1.6 C-terminal tail, alone or in complex with 21a; conditions: FGF14 alone
Outline: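 Recombinant human Nav1.6 C-terminal tail (aa 1763–1976, His-tagged, E. coli-expressed, purified by column chromatography) amine-coupled to a CM5 chip (934 RU). FGF14 at 15.6–1500 nM, complexed with 2.1% DMSO alone, was flowed over the chip at 25 °C and 50 μL/min. Injection 120 s, dissociation 150 s, then regeneration (600 mM NaCl, 5% DMSO). kon and koff came from a Langmuir 1:1 fit.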

For C=CCOC(=O)[C@@H](NC(=O)[C@H](CCC(=O)OC(C)(C)C)NC(=O)[C@H](CC(C)C)NC(=O)[C@@H]1CCCN1C(=O)C12CC3CC(CC(C3)C1)C2)C(C)C [Compound 23a, tert-Butyl (S)-4-((S)-2-((S)-1-((3S,5S,7S)-adamantane-1-carbonyl)pyrrolidine-2-carboxamido)-4-methylpentanamido)-5-(((S)-1-(allyloxy)-3-methyl-1-oxobutan-2-yl)amino)-5-oxopentanoate] (Adamantane1carbonyl-PLE(OtBu)V-OAll), the koff (FGF14) was 0.00932 s⁻¹, the kon (FGF14) was 17900 M⁻¹ s⁻¹ and the “Effect on Nav1.6-mediated currents” value [1] was “unaffected”.

In the case of COC(=O)[C@@H](NC(=O)[C@H](CCC(=O)OC(C)(C)C)NC(=O)[C@H](CC(C)C)NC(=O)[C@@H]1CCCN1C(=O)C12CC3CC(CC(C3)C1)C2)C(C)C [Compound 21a, tert-Butyl (S)-4-((S)-2-((S)-1-((3S,5S,7S)-adamantane-1-carbonyl)pyrrolidine-2-carboxamido)-4-methylpentanamido)-5-(((S)-1-methoxy-3-methyl-1-oxobutan-2-yl)amino)-5-oxopentanoate] (Adamantane1carbonyl-PLE(OtBu)V-OMe), the “Changes in the kinetic properties of Nav1.1 channels” value (Nav1.1 channels) is reported as “no changes”, the “Changes in the kinetic properties of Nav1.2 channels” value (Nav1.2 channels) is reported as “no changes” and the koff (FGF14) is reported as 0.00933 s⁻¹. For the same molecule, the kon (FGF14) was 4660 M⁻¹ s⁻¹, the “Binding to Nav1.6 C-terminal tail by SPR (in words)” value (“Binding … (in words)” below) (Nav1.6 C-terminal tail) was “appreciable binding” and the koff (Nav1.6 C-terminal tail) was 0.00357 s⁻¹. For the same molecule, the kon (Nav1.6 C-terminal tail) was 62300 M⁻¹ s⁻¹.

CCCOC(=O)[C@@H](NC(=O)[C@H](CCC(=O)OC(C)(C)C)NC(=O)[C@H](CC(C)C)NC(=O)[C@@H]1CCCN1C(=O)C12CC3CC(CC(C3)C1)C2)C(C)C [Compound 23g, tert-Butyl (4S)-4-((2S)-2-((2S)-1-((1R,3R)-adamantane-1-carbonyl)pyrrolidine-2-carboxamido)-4-methylpentanamido)-5-(((S)-3-methyl-1-oxo-1-propoxybutan-2-yl)amino)-5-oxopentanoate] (Adamantane1carbonyl-PLE(OtBu)V-OPr) was tested, and the koff (FGF14) was 0.0204 s⁻¹, the kon (FGF14) was 289 M⁻¹ s⁻¹ and the “Binding … (in words)” value (Nav1.6 C-terminal tail) was “appreciable binding”. The koff (Nav1.6 C-terminal tail) was 0.0492 s⁻¹ and the kon (Nav1.6 C-terminal tail) was 340 M⁻¹ s⁻¹.

With CCOC(=O)[C@@H](NC(=O)[C@H](CCC(=O)OC(C)(C)C)NC(=O)[C@H](CC(C)C)NC(=O)[C@@H]1CCCN1C(=O)C12CC3CC(CC(C3)C1)C2)C(C)C [Compound 23f, tert-Butyl (4S)-4-((2S)-2-((2S)-1-((1R,3R)-adamantane-1-carbonyl)pyrrolidine-2-carboxamido)-4-methylpentanamido)-5-(((S)-1-ethoxy-3-methyl-1-oxobutan-2-yl)amino)-5-oxopentanoate] (Adamantane1carbonyl-PLE(OtBu)V-OEt) the koff (FGF14) was 0.0205 s⁻¹, the kon (FGF14) was 217 M⁻¹ s⁻¹ and the “Binding … (in words)” value (Nav1.6 C-terminal tail) was “appreciable binding”. For the same molecule, the koff (Nav1.6 C-terminal tail) was 0.0122 s⁻¹ and the kon (Nav1.6 C-terminal tail) was 2640 M⁻¹ s⁻¹.

With B1 the Kd [2] was 228 ± 57.5 nM, the koff [2] was 0.00171 s⁻¹ and the kon [2] was 21800 M⁻¹ s⁻¹.

With B2 the “KD with 10 μM 21a” value [3] was 1420 ± 135 nM.

For B3, the “koff of FGF14 binding to Nav1.6 C-terminal tail” value (FGF14:Nav1.6) was 0.00171 ± 1.02e-05 s⁻¹ and the “kon of FGF14 binding to Nav1.6 C-terminal tail” value (FGF14:Nav1.6) was 21800 ± 160 M⁻¹ s⁻¹.
